For assay [1], the system named is A549. As to the kind of experiment: Induction of DNA damage in human A549 cells. It counts as functional, cell-based.
In assay [2] the test system is A549. Nature of the assay: Induction of p53 protein expression in human A549 cells at 10 uM after 72 hrs by Western blot relative to untreated control. It counts as functional. In a few lines:
(§1)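 A549 cells (RPMI 1640, 2 mM glutamine, 10% FBS, 37 °C, 5% CO2) treated with compound; lysate proteins (50 µg) run on 5–15% SDS–PAGE, blotted to nitrocellulose, probed with mouse anti-human p53 (DO1) and anti-GAPDH monoclonals, then HRP secondary. p53 level given as fold increase over control; mean ± SD of three independent experiments, one-tailed Student's t-test.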
For orientation: Immunoblotting shows a protein as a band on a membrane.

Assay [3] relates to A549. As to the kind of experiment: Induction of p53 protein expression in human A549 cells at 10 uM after 48 hrs by Western blot relative to untreated control. It counts as functional. An outline of the steps: as §1
Assay [4] deals with A549. As to the kind of experiment: Induction of p53 protein expression in human A549 cells at 20 uM after 72 hrs by Western blot relative to untreated control. It counts as functional. An outline of the steps:
as §1

Assay [5] deals with A549. Nature of the assay: Cell cycle arrest in human A549 cells assessed as accumulation at S phase. It counts as functional, cell-based.
For assay [6], the target named is Epidermal growth factor receptor (Homo sapiens, UniProt P00533). Nature of the assay: Inhibition of EGFR autophosphorylation in human A549 cells.
Assay [7] concerns A549. As to the kind of experiment: Induction of p53 protein expression in human A549 cells at 20 uM after 48 hrs by Western blot relative to untreated control. It counts as functional. In a few lines:
as §1

Assay [8] deals with A549. As to the kind of experiment: Antiproliferative activity against human A549 cells at 20 uM after 72 hrs by trypan blue exclusion method. It counts as functional. Conditions: A549, 72 h.

Each structure is given as a SMILES string. pIC50: −log10 of the molar value. Active and inactive are the calls of the source. The rule behind the calls is not given here.

Chain of Epidermal growth factor receptor (P00533 whole entry): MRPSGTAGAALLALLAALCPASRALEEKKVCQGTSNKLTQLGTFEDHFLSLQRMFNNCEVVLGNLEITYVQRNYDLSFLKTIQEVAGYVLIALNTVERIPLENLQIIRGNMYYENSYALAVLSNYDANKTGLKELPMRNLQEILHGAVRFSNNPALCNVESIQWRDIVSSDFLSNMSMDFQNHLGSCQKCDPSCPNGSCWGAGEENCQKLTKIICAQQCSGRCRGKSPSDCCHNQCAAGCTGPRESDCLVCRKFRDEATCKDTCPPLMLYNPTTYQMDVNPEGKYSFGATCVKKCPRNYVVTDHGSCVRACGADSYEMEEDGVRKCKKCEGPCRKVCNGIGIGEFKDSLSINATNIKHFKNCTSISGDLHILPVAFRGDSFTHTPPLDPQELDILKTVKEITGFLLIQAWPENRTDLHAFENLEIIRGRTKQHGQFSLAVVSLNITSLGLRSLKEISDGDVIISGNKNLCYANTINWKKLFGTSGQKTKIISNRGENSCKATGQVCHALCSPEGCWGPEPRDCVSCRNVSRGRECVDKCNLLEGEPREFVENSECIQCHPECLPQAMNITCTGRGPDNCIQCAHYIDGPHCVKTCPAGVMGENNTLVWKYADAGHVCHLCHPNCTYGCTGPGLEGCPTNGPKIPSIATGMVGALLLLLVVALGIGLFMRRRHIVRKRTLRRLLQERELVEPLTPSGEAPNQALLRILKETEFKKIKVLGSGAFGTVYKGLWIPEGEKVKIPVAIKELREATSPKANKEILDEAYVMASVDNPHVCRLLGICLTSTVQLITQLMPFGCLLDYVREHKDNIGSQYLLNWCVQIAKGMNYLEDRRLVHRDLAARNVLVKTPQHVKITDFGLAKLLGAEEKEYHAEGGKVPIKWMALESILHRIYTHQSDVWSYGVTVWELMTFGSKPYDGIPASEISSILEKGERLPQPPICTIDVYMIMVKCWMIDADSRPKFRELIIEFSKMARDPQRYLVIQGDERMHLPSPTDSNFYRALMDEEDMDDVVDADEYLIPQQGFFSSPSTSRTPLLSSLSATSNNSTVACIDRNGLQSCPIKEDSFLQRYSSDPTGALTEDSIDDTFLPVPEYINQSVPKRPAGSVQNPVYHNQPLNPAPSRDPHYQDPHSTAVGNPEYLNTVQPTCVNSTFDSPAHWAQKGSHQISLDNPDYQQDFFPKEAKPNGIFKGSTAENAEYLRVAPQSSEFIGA

Broadly, the pIC50 is the negative decadic logarithm of the IC50, by convention in mol/L. A high value points to a small IC50. A word on the inhibition: it is the change of the read-out against control, counted positive when it falls. Low readings indicate little suppression, high ones strong suppression. `O=C1NC(=O)N(CCc2ccccc2)/C1=C/c1ccc(O)cc1`: the result in the assay on A549 [1] and in the assay on A549 [5] was Active. Moreover, the “fold change (FC)” value with A549 [2] was found to be 1.4; in the assay with A549 [3], 1; in the assay on A549 [4], 3.2; with A549 [7], 2.3. The same compound gave a negative logarithm of the IC50 (pIC50) in assay [6] of 4.72. The inhibition at 20 µM in the assay with A549 [8] turned out to be 53%.
On to `CC(=O)Nc1ccc(/C=C2\C(=O)NC(=O)N2CCc2ccccc2)cc1`, for which the “fold change (FC)” value in the assay with A549 [7] was found to be 1.7. Besides, in the assay on A549 [8], the inhibition at 20 µM was determined as 39%.
With `O=C1NC(=O)N(Cc2ccccc2)/C1=C/c1ccc(O)cc1`, the “fold change (FC)” value in the assay on A549 [7] is 1.8. Also, 20 µM produced 41% inhibition in the assay with A549 [8].
Consider `CCCCN1C(=O)NC(=O)/C1=C/c1ccccc1`, for which 20 µM produced 18% inhibition in the assay on A549 [8].
`CCCCN1C(=O)NC(=O)/C1=C/c1ccc(Cl)cc1` yielded an inhibition at 20 µM with A549 [8] of 26%.
For `O=C1NC(=O)N(CCc2ccccc2)/C1=C\c1ccccc1`, the “fold change (FC)” value in the assay on A549 [7] stood at 1.3. In the assay with A549 [8], this compound returned an inhibition at 20 µM of 42%.
As to `O=C1NC(=O)N(Cc2ccccc2)/C1=C\c1ccccc1`, the “fold change (FC)” value came to 1.8 with A549 [2], 1.1 with A549 [3], 2.6 with A549 [4] and 1.7 with A549 [7]. In addition, in the assay with A549 [8], the inhibition at 20 µM stood at 42%.
With `O=C1NC(=O)N(Cc2ccccc2)/C1=C/c1ccccc1`, the inhibition at 20 µM with A549 [8] turned out to be 2.9%.
For the compound `CCCCCCN1C(=O)NC(=O)/C1=C\c1ccccc1`, the inhibition at 20 µM in the assay with A549 [8] was 14%.
`CN1C(=O)/C(=C/c2ccccc2)N(CCc2ccccc2)C1=O`: the “fold change (FC)” value in the assay on A549 [7] was 1. The compound also came in with an inhibition at 20 µM in the assay with A549 [8] of 45%.
Regarding `O=C1NC(=O)N(CCc2ccccc2)/C1=C/c1ccccc1`, the “fold change (FC)” value in the assay on A549 [7] turned out to be 1.2. Also, in the assay on A549 [8], the inhibition at 20 µM was determined as 9.4%.
The like results for `CN1C(=O)NC(=O)/C1=C\c1ccccc1` were, in that order, 1.1 and 5.7%.
For the compound `COc1ccc(/C=C2\C(=O)NC(=O)N2CCc2ccccc2)cc1`, the “fold change (FC)” value in the assay on A549 [7] is 1. In addition, the inhibition at 20 µM with A549 [8] was 35%.
`O=C1NC(=O)N(CCc2ccccc2)/C1=C/c1cccc(Cl)c1` showed an inhibition at 20 µM with A549 [8] of 35%.
For the compound `CCCCN1C(=O)NC(=O)/C1=C\c1ccccc1`, 20 µM produced 6.8% inhibition in the assay on A549 [8].
With `O=C1NC(=O)N(CCc2ccccc2)/C1=C\c1cccc(Cl)c1`, the “fold change (FC)” value came to 1.4 with A549 [2], 0.9 with A549 [3], 1.9 with A549 [4] and 1.2 with A549 [7]. In addition, in the assay on A549 [8], the inhibition at 20 µM is 43%.
In the assay on A549 [8], `O=C1NC(=O)N(c2ccccc2)/C1=C\c1ccccc1` returned an inhibition at 20 µM of 26%.
`O=C1NC(=O)N(CCc2ccccc2)/C1=C/c1cccc(O)c1`: the “fold change (FC)” value with A549 [7] came out at 0.9. Also, the inhibition at 20 µM in the assay with A549 [8] amounted to 28%.
In the assay on A549 [8], `CCCCN1C(=O)NC(=O)/C1=C\c1ccc(Cl)cc1` displayed an inhibition at 20 µM of 29%.
Turning to `CN1C(=O)/C(=C\c2ccccc2)N(CCc2ccccc2)C1=O`, in the assay with A549 [7], the “fold change (FC)” value was 1. The same compound displayed an inhibition at 20 µM in the assay on A549 [8] of 31%.
The corresponding values for `CN1C(=O)NC(=O)/C1=C/c1ccccc1` are 1 and 16%.
On to `O=C1NC(=O)N(CCc2cccc(Cl)c2)/C1=C/c1ccccc1`, for which the inhibition at 20 µM in the assay on A549 [8] was 10%.
Turning to `O=C1NC(=O)N(Cc2ccccc2)/C1=C\c1ccc(O)cc1`, the “fold change (FC)” value with A549 [7] came out at 2. In the assay on A549 [8], the inhibition at 20 µM amounted to 32%.
On to `O=C1NC(=O)N(CCc2ccccc2)/C1=C\c1ccc(O)cc1`, for which the “fold change (FC)” value in the assay with A549 [2] was found to be 1.7; with A549 [3], 0.9; in the assay on A549 [4] it was 2.7; in the assay with A549 [7] it was 1.5. Further, the inhibition at 20 µM in the assay with A549 [8] was 44%.
For `O=C1NC(=O)N(CCc2cccc(Cl)c2)/C1=C\c1ccccc1`, the “fold change (FC)” value is listed as 1.1 with A549 [2], 0.7 with A549 [3], 2.2 in the assay on A549 [4] and 1.5 in the assay on A549 [7]. Also, the inhibition at 20 µM in the assay on A549 [8] worked out at 49%.
In the assay with A549 [8], `CC(=O)Nc1ccc(/C=C2/C(=O)NC(=O)N2CCc2ccccc2)cc1` gave an inhibition at 20 µM of 32%.
`CCCCCCN1C(=O)NC(=O)/C1=C/c1ccccc1` displayed an inhibition at 20 µM in the assay with A549 [8] of 0%.
For the compound `O=C1NC(=O)N(CCc2ccccc2)[C@@H]1Cc1ccccc1`, in the assay on A549 [7], the “fold change (FC)” value is listed as 1. This compound also displayed an inhibition at 20 µM with A549 [8] of 7.2%.
`O=C1NC(=O)N(CCc2ccccc2)/C1=C\c1cccc(O)c1`: the “fold change (FC)” value in the assay on A549 [7] came out at 1.1. The compound further showed an inhibition at 20 µM with A549 [8] of 40%.
In the assay on A549 [8], `O=C1NC(=O)N(c2ccccc2)/C1=C/c1ccccc1` displayed an inhibition at 20 µM of 18%.

The values are drawn from ChEMBL document CHEMBL1153566, “5-Benzylidene-hydantoins: synthesis and antiproliferative activity on A549 lung cancer cell line” (Eur J Med Chem, 2009).
